The test system of one data set is Rattus norvegicus. Briefly: Antidepressant-like activity in Wistar rat assessed as decrease in immobility time at 10 mg/kg, po administered at 1, 5, 23.5 hrs prior to testing measured for 5 mins by forced swimming test relative to vehicle-treated control. The format is functional. The arrangement: scale not given: the % may be the effect or the level left.
Data set [1] is described as follows: Tmax in Sprague-Dawley rat at 10 mg/kg, po by LC/MS/MS analysis. Type of data set: ADME, organism-based. As to conditions: in vivo. The essentials:
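Male Sprague–Dawley rats dosed orally (n = 4). Jugular vein blood sampled at 0.25, 0.5, 1, 2, 4, 6 and 24 h into heparin, plasma obtained by centrifugation. Concentrations determined by LC/MS/MS.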

For another data set, the system named is Plasma. The data set is described as follows: Unbound plasma concentration in Sprague-Dawley rat at 30 mg/kg, po measured at 1 hr by LC/MS/MS analysis. The format is ADME, organism-based. Conditions: in vivo. The essentials:
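Male SD rats given 30 mg/kg orally (n = 3 per time point), killed at 1 and 3 h. Heparinized blood collected for plasma; brain rinsed in saline, weighed, homogenized in five volumes (w/v) saline. Plasma and brain levels by LC/MS/MS. Kp,uu,brain is the ratio of unbound brain to unbound plasma concentration.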

In the case of `Cc1noc(C)c1-c1cc2c(c3c1CCC3)NC(C)(C)C(=O)C2(C)C`, the Activity in the data set with Rattus norvegicus is given as 89.1%. Further, in data set [1], the Tmax came out at 3.5 h. Also, the “Cp(f)” value in the data set with Plasma stood at 14.1 nM.
